One data set relates to G9a mRNA. The data set can be described thus: RT-qPCR of G9a mRNA in H1299 cells. It counts as cell-based. The conditions noted are these: 3 μM, 24 h, normalized to DMSO. In short, it runs like this:
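H1299 cells were treated with DMSO or test compound at 3 μM for 24 h. Total RNA was extracted and reverse-transcribed to cDNA. qPCR used gene-specific primers for G9a and GLP, and a GAPDH primer set was included.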
(In general: Real-time PCR tracks product formation cycle by cycle.)

The next data set has as its target EZH2 (Homo sapiens, UniProt Q15910). Nature of the data set: Western blot of EZH2 protein level in 22Rv1 cells. It counts as cell-based. The conditions noted are these: indicated concentration, 24 h, WB. (In general: A western blot detects proteins with antibodies after separation by electrophoresis.)
The target in the next data set is T1, GLP (Homo sapiens, UniProt Q9H9B1).
T1 sequence (Q9H9B1 1-1298): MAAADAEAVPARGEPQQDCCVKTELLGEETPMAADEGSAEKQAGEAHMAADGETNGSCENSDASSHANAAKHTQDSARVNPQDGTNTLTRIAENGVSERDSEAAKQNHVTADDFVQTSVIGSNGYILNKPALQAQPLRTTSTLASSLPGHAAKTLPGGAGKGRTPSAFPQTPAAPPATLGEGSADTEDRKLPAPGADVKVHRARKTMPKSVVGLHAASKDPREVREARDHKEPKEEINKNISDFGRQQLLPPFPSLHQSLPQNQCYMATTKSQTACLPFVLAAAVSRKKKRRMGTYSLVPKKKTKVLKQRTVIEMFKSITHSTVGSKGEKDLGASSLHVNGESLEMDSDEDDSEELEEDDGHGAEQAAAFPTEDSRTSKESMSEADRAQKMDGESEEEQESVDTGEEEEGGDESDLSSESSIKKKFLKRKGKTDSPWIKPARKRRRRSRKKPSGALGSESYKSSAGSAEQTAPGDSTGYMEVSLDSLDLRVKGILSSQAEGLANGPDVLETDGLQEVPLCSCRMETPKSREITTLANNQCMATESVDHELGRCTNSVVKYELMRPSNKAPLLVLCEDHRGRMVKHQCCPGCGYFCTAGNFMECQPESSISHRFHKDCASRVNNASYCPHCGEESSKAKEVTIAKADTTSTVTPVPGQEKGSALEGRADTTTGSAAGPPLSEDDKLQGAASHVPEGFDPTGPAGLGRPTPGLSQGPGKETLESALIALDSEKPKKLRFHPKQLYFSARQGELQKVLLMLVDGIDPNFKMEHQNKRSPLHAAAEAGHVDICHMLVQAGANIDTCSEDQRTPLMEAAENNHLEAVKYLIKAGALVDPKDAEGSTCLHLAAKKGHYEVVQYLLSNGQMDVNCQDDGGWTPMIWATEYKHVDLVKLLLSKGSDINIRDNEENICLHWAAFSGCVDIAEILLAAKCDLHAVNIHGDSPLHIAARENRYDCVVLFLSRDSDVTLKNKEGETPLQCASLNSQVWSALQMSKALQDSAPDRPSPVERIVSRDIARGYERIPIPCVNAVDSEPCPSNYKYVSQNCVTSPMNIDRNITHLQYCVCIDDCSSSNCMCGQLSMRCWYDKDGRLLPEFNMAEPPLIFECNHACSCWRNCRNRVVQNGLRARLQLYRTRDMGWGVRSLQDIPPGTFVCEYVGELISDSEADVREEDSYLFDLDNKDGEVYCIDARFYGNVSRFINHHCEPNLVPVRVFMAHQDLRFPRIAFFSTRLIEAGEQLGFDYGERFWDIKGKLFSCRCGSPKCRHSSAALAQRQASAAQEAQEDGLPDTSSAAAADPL
Nature of the data set: GLP radioactive methyltransferase assay. The conditions noted are these: indicated concentrations, duplicate (Figure 4C). It counts as biochemical. Put shortly:
(§1)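 Enzyme activity was measured with a radioisotope-based MT HotSpot methyltransferase assay run by a contract laboratory. Test compounds were run at the indicated concentrations, in duplicate. Data are mean ± SD of the two duplicate experiments.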

For another data set, the target named is T2, G9a (Homo sapiens, UniProt Q96KQ7).
T2 sequence (Q96KQ7 1-1210): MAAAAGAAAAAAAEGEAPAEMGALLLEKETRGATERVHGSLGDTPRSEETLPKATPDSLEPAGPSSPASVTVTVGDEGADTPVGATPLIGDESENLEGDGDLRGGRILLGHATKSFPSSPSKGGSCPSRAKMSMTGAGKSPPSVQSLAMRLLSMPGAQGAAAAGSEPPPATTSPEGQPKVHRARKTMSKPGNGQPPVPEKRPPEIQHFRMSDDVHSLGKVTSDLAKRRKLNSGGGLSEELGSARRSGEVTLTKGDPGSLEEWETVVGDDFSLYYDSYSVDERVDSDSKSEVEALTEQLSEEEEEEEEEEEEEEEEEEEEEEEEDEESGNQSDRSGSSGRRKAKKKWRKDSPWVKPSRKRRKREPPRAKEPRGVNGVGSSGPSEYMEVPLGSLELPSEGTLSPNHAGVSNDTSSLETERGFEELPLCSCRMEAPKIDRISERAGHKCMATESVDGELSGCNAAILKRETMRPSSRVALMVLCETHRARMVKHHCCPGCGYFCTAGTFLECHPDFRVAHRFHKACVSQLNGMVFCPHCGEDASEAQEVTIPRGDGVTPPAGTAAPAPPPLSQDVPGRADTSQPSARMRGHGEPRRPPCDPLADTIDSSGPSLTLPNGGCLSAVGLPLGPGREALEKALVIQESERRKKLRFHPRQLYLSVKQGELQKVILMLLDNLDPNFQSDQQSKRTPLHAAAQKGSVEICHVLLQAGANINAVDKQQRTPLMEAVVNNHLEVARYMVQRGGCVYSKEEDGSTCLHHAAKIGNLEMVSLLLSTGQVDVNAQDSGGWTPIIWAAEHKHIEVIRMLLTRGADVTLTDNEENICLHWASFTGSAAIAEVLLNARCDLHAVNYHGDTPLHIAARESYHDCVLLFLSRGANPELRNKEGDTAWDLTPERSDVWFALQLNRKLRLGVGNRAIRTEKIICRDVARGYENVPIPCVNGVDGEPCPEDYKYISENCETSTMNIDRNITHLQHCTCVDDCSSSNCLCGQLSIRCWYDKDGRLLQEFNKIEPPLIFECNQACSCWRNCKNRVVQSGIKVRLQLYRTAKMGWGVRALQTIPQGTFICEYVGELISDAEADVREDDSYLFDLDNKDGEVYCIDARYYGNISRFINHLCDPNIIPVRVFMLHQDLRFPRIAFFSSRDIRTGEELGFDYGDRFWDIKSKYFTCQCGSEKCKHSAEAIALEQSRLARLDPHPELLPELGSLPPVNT
The data set can be described thus: G9a radioactive methyltransferase assay. It counts as biochemical. The conditions noted are these: indicated concentrations, duplicate (Figure 4B). In short, it runs like this:
as §1

For data set [1], the system named is panel of 21 protein methyltransferases. The data set can be described thus: Selectivity panel, radioactive methyltransferase assays. It counts as biochemical. The conditions noted are these: 10 μM compound, duplicate. Put shortly: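 The selectivity screen covered 21 protein methyltransferases in radioisotope-based MT HotSpot methyltransferase assays run by a contract laboratory. Test compound was at 10 μM. Each assay was run in duplicate and reported as mean ± SD of the two replicates.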

Data set [2] is described as follows: Mouse PK study, single IP administration. It counts as in vivo. The conditions noted are these: C57BL/6 mice.

Where only a bound is given, the exact number is not on record here.

By Cmax is commonly meant the highest concentration seen after dosing.

Sequence of EZH2 (Q15910 whole entry): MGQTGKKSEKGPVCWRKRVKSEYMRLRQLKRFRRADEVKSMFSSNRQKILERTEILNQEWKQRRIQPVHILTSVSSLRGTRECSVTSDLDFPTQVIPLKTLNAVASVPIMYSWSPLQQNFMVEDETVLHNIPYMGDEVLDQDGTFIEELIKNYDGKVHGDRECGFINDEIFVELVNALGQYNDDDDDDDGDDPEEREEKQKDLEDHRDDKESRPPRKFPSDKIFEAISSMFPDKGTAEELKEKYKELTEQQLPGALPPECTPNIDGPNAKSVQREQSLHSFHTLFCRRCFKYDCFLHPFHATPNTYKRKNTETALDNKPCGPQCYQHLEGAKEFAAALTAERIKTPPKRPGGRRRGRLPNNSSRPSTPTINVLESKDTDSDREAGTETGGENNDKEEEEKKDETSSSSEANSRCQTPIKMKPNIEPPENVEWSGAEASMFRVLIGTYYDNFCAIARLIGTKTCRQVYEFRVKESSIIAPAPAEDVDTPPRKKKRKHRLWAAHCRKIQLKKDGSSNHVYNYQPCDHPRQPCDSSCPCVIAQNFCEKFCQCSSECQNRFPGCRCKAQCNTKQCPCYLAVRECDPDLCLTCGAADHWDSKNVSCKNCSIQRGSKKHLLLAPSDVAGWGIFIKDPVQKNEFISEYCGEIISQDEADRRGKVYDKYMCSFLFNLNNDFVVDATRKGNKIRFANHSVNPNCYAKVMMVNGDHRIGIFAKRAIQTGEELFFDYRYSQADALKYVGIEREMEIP

Consider `COc1cc2c(NC3CCN(CCCC(=O)NCCCCCCCCCCCC(=O)N[C@H](C(=O)N4C[C@H](O)C[C@H]4C(=O)NCc4ccc(-c5scnc5C)cc4)C(C)(C)C)CC3)nc(N3CCC(F)(F)CC3)nc2cc1OCCCN1CCCC1` [Compound 10, (2S,4R)-1-((S)-2-(12-(4-(4-((2-(4,4-difluoropiperidin-1-yl)-6-methoxy-7-(3-(pyrrolidin-1-yl)propoxy)quinazolin-4-yl)amino)piperidin-1-yl)butanamido)dodecanamido)-3,3-dimethylbutanoyl)-4-hydroxy-N-(4-(4-methylthiazol-5-yl)benzyl)pyrrolidine-2-carboxamide], for which the “mRNA levels of G9a” value in the data set on G9a mRNA was “did not significantly alter”. Besides, the EZH2 degradation entry on EZH2 is on record as “cannot induce the degradation”. On GLP, the “inhibition of GLP enzymatic activity” value was “similarly inhibited”. The “inhibition of G9a enzymatic activity” value at G9a is on record as “similarly inhibited”. Further, in data set [1], the “inhibition of panel methyltransferases” value is reported as ≤ 50%. Moreover, the Cmax in data set [2] (IP, 50 mg/kg, plasma, HCl salt form) is 27 ± 0.6 µM. The “plasma exposure levels maintained up to 8 h” value in data set [2] (IP, 50 mg/kg, up to 8 h) was > 5 µM. In addition, in data set [2] (single IP 50 mg/kg), the “clinical signs in the PK study” value is listed as “no clinical signs were observed” and the “tolerability in the PK study” value was “well tolerated”.
